# Sampled rows, rich in hits. Any-hit rate of the full collection: about 9.4%.
# Mdm2 MdmX PPI – inhibitors of human Mdm2-MdmX association, primary screen, cell-based, luminescence, split luciferase, SaOS-2, uHTS. actives 3% (n = 330,000). Protein Mdm4 (Homo sapiens) + E3 ubiquitin-protein ligase Mdm2 (Homo sapiens), …. SaOS-2 split-luciferase Mdm2/MdmX complementation. inhibition, % at 8 µM;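 active = inhibition of at least 50% at 8 µM in the primary screen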
# T cruzi inh – inhibitors of intracellular T. cruzi growth, primary screen, luminescence, NIH3T3 host cells | actives 1.4% (n = 300,000) | inhibition, % (concentration not given with the values) | T. cruzi beta-gal in NIH3T3, 90 h;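 active = mean inhibition across valid replicates above about 55%, limit read from the data; inconclusive = mean below that limit but half or more replicates reach it; inactive = mean below it, under half of replicates reach it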;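 also: signal also drops with host cell toxicity which is not excluded here; 0% = plate median of DMSO wells and 100% = zero luminescence signal; higher percent means less beta-gal luminescence so fewer parasites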
#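 Assay system: NIH/3T3 fibroblasts plus reporter T. cruzi. Amount: NIH/3T3 cells, 5,000 per well. Buffer or medium: DMEM, 2% fetal bovine serum. Doses: compound pinned at 50 nL/well, DMSO. Schedule: ≥90 h infection period, 3 h prior cell attachment. Signal: luminescent β-galactosidase signal after 60 min lysis. Read-out: parasite load inhibition, %.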
# SKKanGAS inh – S. pyogenes SKKanGAS growth inhibitors in kanamycin, primary screen, streptokinase expression inhibitor project, SKKanGAS strain, BacTiter-Glo luminescence | 6 h | inhibition, % at 7.5 µM | actives 1.3% (n = 300,000);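 active = mean replicate score, as percent of positive control median, at least 50; inconclusive = mean below 50 but one replicate at or above 50; inactive = mean and every replicate below 50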;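 also: strain carries kanamycin resistance gene driven by streptokinase promoter and grows in 40 µg/ml kanamycin; loss of luminescence reflects streptokinase promoter inhibition or plain growth inhibition; 0% = median of DMSO wells and 100% = positive control at its reference dose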
# CSC inhib – cancer stem cell viability inhibitors, primary screen, luminescence; cancer stem cell-like cells viability; actives 1.1% (n = 300,000); AID 2717, 2010; inhibition, % at 7.5 µM; in the data active = inhibition above about 75%; inconclusive = no clear call, values can overlap the other calls; tested in HMLE shEcad cells
# Beta cell apopt – inhibitors of cytokine-induced beta cell apoptosis, primary screen, luminescence; INS-1E cytokine-induced death, ATP luminescence, 48 h; percent of positive-control rescue, neutral wells zero; protection from apoptosis, % (no concentration beside the values); actives 0.8% (n = 300,000);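 active = Every replicate reaches about 75%, or at least half do and their mean reaches it too, limit read from the data; inconclusive = At least half of replicates reach the limit but their mean does not; inactive = Under half of replicates reach the limit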;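 also: 0% = cytokine-treated negative control wells and 100% = positive control rescue; higher means more ATP so stronger rescue from cytokine killing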
# Lmaj promast – Leishmania major promastigote growth inhibition, primary screen; Leishmania major promastigotes, resazurin fluorescence viability; inhibition, % at 10 µM; actives 9% (n = 200,000); in the data active = inhibition above about 50%;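 also: promastigotes grown with compound for 44 hours at 28 °C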
# * marks the source's active call; other numbers are inactive results; ? = inconclusive; nt = no result given.
SMILES,Mdm2 MdmX PPI,T cruzi inh,SKKanGAS inh,CSC inhib,Beta cell apopt,Lmaj promast
CC(C)C[C@H](NC(=O)c1nc[nH]c1C(=O)NC1CCN(C(=O)OC(C)(C)C)CC1)C(=O)OCc1ccccc1,43,15,73*,34,-9,51*
Fc1cc(F)cc(NC(=S)NCCCN2CCOCC2)c1,-24,1,-30,-5,-3,54*
COc1ccc2[nH]c(C)c(C(=O)CN(C)CC3OCCO3)c2c1,15,-10,-4,-3,-2,nt
CC(C)n1ncc2c(C(=O)NCc3cccnc3)cc(C3CC3)nc21,25,nt,nt,nt,nt,nt
CCOc1cc(Cl)c(S(=O)(=O)NCc2ccccn2)cc1Cl,3,11,-4,2,13,99*
COc1ccc(C(CC(=O)NCc2ccccc2)Sc2n[nH]c(-c3ccccc3)n2)cc1 (stereo not given),-10,-21,6,nt,1,-3
Fc1ccc(Cn2nnnc2CN2CCN(C3CCCC3)CC2)cc1,-3,-8,1,23,-3,94*
O=C(O)c1ccc(NC(=S)Nc2ccccc2)cc1,-12,0,1,27,-1,91*
CSc1nc(Oc2ccccc2)c2sccc2n1,20,22,6,2,-8,0
CSCCC(NC(=O)COc1ccccc1)C(=O)NCCOc1ccc(C)cc1 (stereo not given),4,4,-5,-8,-5,nt
COCCN(C(=O)Cc1cccs1)C(C(=O)NC1CCCC1)c1cc(OC)c(OC)c(OC)c1 (stereo not given),2,-1,-2,2,nt,3
COC(=O)c1ccc(C(=O)OC)c(=O)[nH]1,-19,9,-2,-19,-2,nt
CC[C@H](C)[C@H](NC(=O)c1ccc(Cl)cc1)C(=O)OCC(=O)c1ccc2c(c1)NC(=O)CO2,11,17,0,0,29,100*
Cc1sc2nc(SCCN(C)C)n(-c3ccccc3)c(=O)c2c1-c1ccc(F)cc1,23,51,-14,109*,-1,nt
O=C(Nc1ncccn1)c1cc(-c2cccc(Br)c2)nc2ccccc12,23,24,-18,-4,12,83*
COc1cc(C(=O)NCCCNc2nc3cc(C)c(C)cc3cc2C#N)cc(OC)c1OC,12,1,6,5,4,12
Cc1ccc(SCCNC(=O)/C=C/c2ccc(Cl)cc2)cc1,13,2,-3,6,-9,51*
CC1=CC(=NOC(=O)c2cccc([N+](=O)[O-])c2)C=C(C)C1=O,29,6,1,11,-6,100*
O=c1cc(C(F)(F)F)[nH]c2c(OC(F)(F)F)cccc12,-8,-20,11,79*,6,nt
O=C(O)CCC(NC(=O)C(Cc1ccc2c(c1)OCO2)NC(=O)c1ccccc1)C(=O)O (stereo not given),nt,nt,nt,nt,nt,12
CCN1CCCC1CNC(=O)c1ccc(Sc2ccc(F)cc2)c([N+](=O)[O-])c1 (stereo not given),-3,62*,3,79*,-20,100*
Cc1ccc(NC(=O)c2cc3ccccc3cc2O)cc1,-33,-9,9,26,8,nt
Cc1cccc(N2CCN(C(=O)c3ccc(Cl)c(S(=O)(=O)N4CCc5ccccc5C4)c3)CC2)c1C,24,59*,14,15,8,99*
COc1ccccc1/C=C1\SC(=S)N(CCC(=O)NCCCn2ccnc2)C1=O,7,0,-4,100*,nt,nt
COc1ccccc1CNc1ccc(CNc2ncn[nH]2)cc1,5,-1,17,1,-1,-2
SMILES,Mdm2 MdmX PPI,T cruzi inh,SKKanGAS inh,CSC inhib,Beta cell apopt,Lmaj promast
OCCN1CCN(CC(O)COCc2ccc3c(c2)OCO3)CC1 (stereo not given),9,-7,2,1,2,-4
COc1cccc(C2C3=C(CC(C)(C)CC3=O)Nc3cc4c(cc32)OCO4)c1 (stereo not given),-17,11,-5,-2,1,100*
CC[C@@]12C(=O)N(c3cccc(F)c3)C(=O)N1[C@H](c1ccc(Br)cc1)[C@@H]1C(=O)N(C(C)(C)C)C(=O)[C@@H]12,38,4,1,-18,10,nt
COc1cc(CNc2ccc(CNc3ncn[nH]3)cc2)ccc1OCc1ccccc1,-10,-9,9,90*,-10,13
O=C(Oc1ccc(NC2=NS(=O)(=O)c3ccccc32)cc1)c1cccnc1,4,-8,59*,-10,nt,-9
Cc1nc2cc(-c3ccccc3)nn2c(N)c1-c1ccccc1,-44,nt,nt,nt,6,nt
COc1cc([N+](=O)[O-])cc2cc(C(=O)N3CCCC3)c(=O)oc12,-12,6,-2,-3,-15,-7
Nc1nc(SCC(=O)Nc2ccc(C(F)(F)F)cc2)[nH]c(=O)c1NC(=O)c1ccc(F)c(F)c1,6,-7,4,-12,-1,nt
Cc1ccc(CN2[C@@H](CC(C)C)COCCS2(=O)=O)cc1,17,6,2,1,-1,nt
COc1ccc(NC(=O)CCC(=O)N/N=C/c2ccc([N+](=O)[O-])s2)cc1,32,50,7,nt,30,100*
CCOc1cc2c3c(c1)C1(C(=O)N3C(C)(C)CC2C)C(C#N)=C(N)N2C(=C1C#N)Nc1ccccc12 (stereo not given),32,8,7,8,-3,66*
CCOc1ccc(C2Nc3cccc4cccc(c34)N2)cc1OC,30,-17,-7,-15,6,69*
O=C(CN1C(=O)c2cccc3cccc1c23)N1CCN(Cc2ccc3c(c2)OCO3)CC1,19,5,-1,-4,-2,88*
O=C(O)c1ccc(/C=C2/SC(=S)N(Cc3ccccc3)C2=O)cc1,nt,-12,5,6,-11,nt
O=C(CCNc1cc(Cl)cc(Cl)c1)c1ccco1,0,25,10,16,-7,10
COc1ccc(OC)c(-c2csc(NC(=O)Cc3ccc(F)cc3)n2)c1,34,29,18,25,nt,nt
COc1cccc(OCC(=O)Nc2cc(Cl)ccc2Oc2ccccc2)c1,8,51,nt,54,13,95*
N#Cc1c(NC(=S)NC(=O)Cc2cccs2)sc2c1CCCCC2,7,9,59*,-10,-11,4
Cc1cc(Oc2ccc(=O)n(C)n2)nc(SCc2ccccc2)n1,-6,8,10,9,-3,-5
COc1cccc(/C=C/C(=O)OCC(=O)NCC2CCCCC2)c1OC,8,nt,nt,0,-3,nt
O=C(Nc1cc(Sc2ccccn2)cc([N+](=O)[O-])c1)c1cccc(F)c1,40,30,5,40,84*,95*
CCOC(=O)C1CCN(CCC(=O)Nc2ccc(Br)c(C)c2)CC1,-2,16,0,-8,-2,nt
CN(C(=O)CCn1c(=S)oc2ccccc21)c1ccc(F)cc1,-3,-5,13,0,2,-1
COc1ccc(CNCCC(c2ccccc2)C2CCOC(C)(C)C2)cc1 (stereo not given),7,24,-5,1,0,91*
Nc1cc(C(=O)c2ccccc2)ccc1N1CCOCC1,-8,2,-4,10,2,54*

# High-throughput results (PubChem)
